Test results from ChEMBL document CHEMBL1131024, “N-Arylalkyl pseudopeptide inhibitors of farnesyltransferase” (J Med Chem, 1998).
≈ marks a conversion by molar mass, not a printed value.

Experiments:
[1] = molecular target: Protein farnesyltransferase (Homo sapiens, UniProt P49354+P49356); assay: Inhibition of [3H]FPP incorporation into recombinant human Ha-Ras by Farnesyltransferase; assay type: protein-complex assay
Method in brief: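 FTase, either purified from bovine brain or homogeneous human recombinant, transferred [³H]FPP onto recombinant Ha-Ras. Total protein was acid-precipitated and protein-bound FPP was counted by scintillation. IC50 is the concentration inhibiting 50% of [³H]FPP incorporation.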

[2] = molecular target: Geranylgeranyl transferase type I (Bos taurus, UniProt P29702+Q5EAD5); assay: Inhibition of bovine Geranylgeranyl transferase type I; assay type: protein-complex assay
[3] = molecular target: T1, Protein farnesyltransferase (Bos taurus, UniProt P29702+P49355); assay: Inhibition of bovine brain Farnesyltransferase at 10 pM; settings: in the assay text read “at approximately 1 nM” for “at 10 pM”
[4] = test system: NIH3T3; assay: Highest nontoxic concentration in NIH3T3 cells by MTT staining; assay type: functional, Mus musculus
Method in brief: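 NIH 3T3 cells were exposed to compound for 48 h, and viability was read by MTT staining. The endpoint is the highest concentration the cells tolerated.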

[5] = molecular target: Protein farnesyltransferase (Mus musculus, UniProt Q61239+Q8K2I1); assay: Inhibition of post-translational processing of v-Ras protein in NIH3T3 cells; assay type: functional, cell-based
Method in brief: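 v-ras-transformed NIH 3T3 cells were incubated 24 h with compound or solvent control and labeled with [³⁵S]methionine over the final 20 h. Processed (farnesylated) Ras was resolved by SDS-PAGE. Lovastatin at 15 µM served as positive control.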

[6] = test system: Rat1; assay: Inhibition of colony formation in Rat 1-v-ras-transformed cells in soft agar; assay type: functional
Method in brief: (§1)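 Rat1 cells transformed by v-ras or v-raf were grown in soft agar for about 2 weeks, fed twice weekly. MIC is the minimum concentration reducing colony size and number relative to vehicle-treated controls.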

[7] = molecular target: T1, Protein farnesyltransferase; assay: Inhibition of bovine brain Farnesyltransferase at 1 nM
Method in brief: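 Bovine brain FTase at approximately 1 nM transferred [³H]FPP onto recombinant human Ha-Ras. Acid-precipitated protein-bound label was counted by scintillation. IC50 is the concentration giving 50% inhibition of incorporation.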

[8] = test system: Rat1; assay: Inhibition of colony formation in Rat 1-v-raf-transformed cells in soft agar; assay type: functional; method in brief: as §1

Compound	IC50 [1]	IC50 [2]	also measured
CC[C@@H](C)[C@@H](CN(C)[C@H](C(=O)N[C@@H](CCSC)C(=O)O)[C@@H](C)CC)NC[C@@H](N)CS	25 nM	4700 nM	–
CCC[C@@H](C(=O)N[C@@H](CCO)C(=O)O)N(C)C[C@@H](NC[C@@H](N)CS)[C@H](C)CC	21 nM	43000 nM	–
CC[C@@H](C)[C@@H](CN(C)CC(=O)N[C@@H](CCO)C(=O)O)NC[C@@H](N)CS	–	10000 nM	IC50 [3]: 83 nM
CC[C@@H](C)[C@@H](C(=O)N[C@H]1CCOC1=O)N(C)C[C@@H](NC[C@@H](N)CS)[C@H](C)CC	–	–	CTE [4]: 500 µM; IC50 [5]: 25000 nM; MIC [6]: 500 µM (≈ 208 µg/mL)
CC[C@@H](C)[C@@H](CN(C)[C@@H](Cc1ccccc1)C(=O)N[C@@H](CCSC)C(=O)O)NC[C@@H](N)CS	42 nM	–	–
CC[C@@H](C)[C@@H](CN[C@@H](Cc1ccccc1)C(=O)N[C@@H](CCO)C(=O)O)NC[C@@H](N)CS	–	10000 nM	IC50 [7]: 26 nM
CC[C@@H](C)[C@H](NC[C@@H](NC[C@@H](N)CS)[C@H](C)CC)C(=O)N[C@H]1CCOC1=O	–	–	CTE [4]: >1000 µM; IC50 [5]: 100000 nM; MIC [6]: 1000 µM (≈ 403 µg/mL); MIC [8]: > 1000 µM
CC[C@@H](C)[C@@H](CN(C)[C@@H](Cc1ccccc1)C(=O)N[C@@H](CCO)C(=O)O)NC[C@@H](N)CS	1600 nM	–	–
CC[C@H](C)[C@H](NC[C@@H](NC[C@@H](N)CS)[C@@H](C)CC)C(=O)N[C@@H](CCO)C(=O)O	20 nM	–	–
CC[C@@H](C)[C@@H](CN[C@H](C(=O)N[C@@H](CCSC)C(=O)O)[C@@H](C)CC)NC[C@@H](N)CS	30 nM	–	–
CC[C@@H](C)[C@@H](CN(Cc1ccccc1)[C@@H](Cc1ccccc1)C(=O)N[C@@H](CCSC)C(=O)O)NC[C@@H](N)CS	1400 nM	–	–
CCC(C)[C@@H](CN(CC(=O)N[C@@H](CCSC)C(=O)OC)Cc1ccccc1)NC[C@@H](N)CS (stereo partly specified)	–	–	CTE [4]: 10 µM; IC50 [5]: 100 nM
CC[C@@H](C)[C@@H](CN(CC(=O)N[C@@H](CCSC)C(=O)O)Cc1ccccc1)NCCCS	2.2 nM	39000 nM	–
CC[C@@H](C)[C@@H](CN(CC(=O)N[C@@H](CCSC)C(=O)O)Cc1ccccc1)NC[C@@H](N)CS	1.2 nM	450 nM	–
CC[C@@H](C)[C@@H](CN[C@@H](Cc1ccccc1)C(=O)N[C@@H](CCSC)C(=O)O)NC[C@@H](N)CS	4.8 nM	5750 nM	–
CC[C@@H](C)[C@@H](CN(CC(=O)N[C@@H](CCSC)C(=O)OC)Cc1cccc2ccccc12)NC[C@@H](N)CS	–	–	CTE [4]: 5 µM; IC50 [5]: 500 nM; MIC [6]: 2.5 µM (≈ 1.37 µg/mL); MIC [8]: > 5 µM
CCC[C@H](NC[C@@H](NC[C@@H](N)CS)[C@H](C)CC)C(=O)N[C@@H](CCO)C(=O)O	–	10000 nM	IC50 [3]: 27 nM
CC[C@@H](C)[C@@H](CN(CC(=O)N[C@@H](CCO)C(=O)O)Cc1cccc2ccccc12)NC[C@@H](N)CS	0.123 nM	10 nM	–
